This note sets out measurements from ChEMBL document CHEMBL4334546, “Discovery of N-(Indazol-3-yl)piperidine-4-carboxylic Acids as RORγt Allosteric Inhibitors for Autoimmune Diseases” (ACS Med Chem Lett, 2020).

As a reminder, the IC50 is the point on the concentration scale where inhibition reaches its midpoint. By half-life is commonly meant the time in which the quantity being followed falls by half. A lower half-life goes with fast loss. By bioavailability is commonly meant dose-corrected exposure relative to a reference, in per cent. For orientation: solubility means the concentration that dissolves in the medium under given conditions. The low end stands for little dissolved substance, the high end for much dissolved substance.

≈ marks a conversion by molar mass, not a printed value. Where only a bound is given, the exact number is not on record here.

Data set [1] has as its target T1, Nuclear receptor ROR-gamma (Homo sapiens, UniProt P51449).
T1 sequence (P51449 whole entry): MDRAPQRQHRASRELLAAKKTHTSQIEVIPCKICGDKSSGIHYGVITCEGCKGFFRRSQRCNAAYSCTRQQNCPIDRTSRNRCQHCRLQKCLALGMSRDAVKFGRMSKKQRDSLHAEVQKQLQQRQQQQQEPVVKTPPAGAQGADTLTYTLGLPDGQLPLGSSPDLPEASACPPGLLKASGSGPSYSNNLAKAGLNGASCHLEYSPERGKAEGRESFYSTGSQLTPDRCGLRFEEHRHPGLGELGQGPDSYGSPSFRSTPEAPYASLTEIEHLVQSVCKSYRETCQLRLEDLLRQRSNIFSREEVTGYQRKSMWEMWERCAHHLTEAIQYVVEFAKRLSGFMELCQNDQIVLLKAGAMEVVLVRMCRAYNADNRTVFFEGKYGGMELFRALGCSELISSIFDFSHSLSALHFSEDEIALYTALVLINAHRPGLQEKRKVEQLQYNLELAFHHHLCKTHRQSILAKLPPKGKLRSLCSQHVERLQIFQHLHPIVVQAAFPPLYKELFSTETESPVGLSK
Put plainly: Allosteric inhibition of recombinant His6-tagged RORgammat LBD (unknown origin) expressed in Escherichia coli BL21(DE3) assessed as inhibition of biotin-labelled SRC-1 peptide recruitment preincubated for 15 mins followed by biotin-labelled SRC-1 peptide addition and measured after overnight incubation by TR-FRET assay. In general terms: TR-FRET usually uses a lanthanide donor and a delayed reading to cut background.

In data set [2] the target is T1, Nuclear receptor ROR-gamma. Kind of data set: Allosteric inhibition of yeast GAL4 DNA domain-fused RORgammat LBD (97 to 518 residues) (unknown origin) expressed in HEK293T cells after 20 to 22 hrs by steady-glo luciferase assay. It is filed as cell-based.
For data set [3], the target named is T2, Peroxisome proliferator-activated receptor gamma (Homo sapiens, UniProt P37231).
T2 sequence (P37231 whole entry): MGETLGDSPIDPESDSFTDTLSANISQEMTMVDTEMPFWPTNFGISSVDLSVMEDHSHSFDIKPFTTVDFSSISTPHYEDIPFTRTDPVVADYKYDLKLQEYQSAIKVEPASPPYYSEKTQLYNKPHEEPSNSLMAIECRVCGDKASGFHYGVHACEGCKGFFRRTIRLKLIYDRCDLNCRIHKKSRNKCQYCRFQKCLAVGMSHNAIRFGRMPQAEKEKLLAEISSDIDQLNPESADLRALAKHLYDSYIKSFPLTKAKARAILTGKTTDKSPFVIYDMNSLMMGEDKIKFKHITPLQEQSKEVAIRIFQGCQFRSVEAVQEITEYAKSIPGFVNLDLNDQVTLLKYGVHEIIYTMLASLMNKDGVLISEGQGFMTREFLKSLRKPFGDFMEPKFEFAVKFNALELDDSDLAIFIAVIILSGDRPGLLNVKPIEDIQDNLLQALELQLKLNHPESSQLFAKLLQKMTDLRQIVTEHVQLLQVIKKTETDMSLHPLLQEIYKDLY
Put plainly: Displacement of [3H]rosiglitazone from human recombinant PPARgamma LBD expressed in insect cells measured after 24 hrs by scintillation counting analysis. A general note: Loss of bound radioactivity is the signal in a displacement assay; it reports binding, not function.

The target of data set [4] is T1, Nuclear receptor ROR-gamma. Kind of data set: Allosteric inhibition of RORgammaT in IL-1B/IL-23/IL-2/IL-6/T-Activator CD3/28 Dynabeads-stimulated human PBMC cells assessed as reduction in Th17 differentiation by measuring reduction in IL-17A level incubated for 4 days post-cell stimulation by ELISA. (ELISA stands for enzyme-linked immunosorbent assay.)
Data set [5] is described as follows: Clearance in Wistar Han rat at 0.5 mg/kg, iv or 1 mg/kg, po by LC-MS/MS analysis. It is filed as ADME, organism-based. The note with it: in vivo.
Data set [6] can be described thus: Half life in Wistar Han rat at 0.5 mg/kg, iv or 1 mg/kg, po by LC-MS/MS analysis. The note with it: in vivo. It is filed as ADME, organism-based.
Data set [7] in a line: Volume of distribution in Wistar Han rat at 0.5 mg/kg, iv or 1 mg/kg, po by LC-MS/MS analysis. It is filed as ADME, organism-based. The note with it: in vivo.
A short description of data set [8]: Clearance in Beagle dog at 0.25 mg/kg, iv or 0.5 mg/kg, po by LC-MS/MS analysis. To be noted: in vivo. It is filed as ADME, organism-based, Canis lupus familiaris.
Data set [9] can be described thus: Half life in Beagle dog at 0.25 mg/kg, iv or 0.5 mg/kg, po by LC-MS/MS analysis. To be noted: in vivo. It is filed as ADME, organism-based, Canis lupus familiaris.
A short description of data set [10]: Volume of distribution in Beagle dog at 0.25 mg/kg, iv or 0.5 mg/kg, po by LC-MS/MS analysis. To be noted: in vivo. It is filed as ADME, organism-based, Canis lupus familiaris.
Data set [11] can be described thus: Oral bioavailability in Wistar Han rat at 1 mg/kg by LC-MS/MS analysis. The data set is classed as ADME, organism-based. To be noted: in vivo.
The nature of data set [12]: Oral bioavailability in Beagle dog at 0.5 mg/kg by LC-MS/MS analysis. The data set is classed as ADME, organism-based, Canis lupus familiaris. The note with it: in vivo.
Data set [13] in a line: Protein binding in rat plasma. The data set is classed as ADME, cell-free. The note with it: read-out: PPB (converted).
Data set [14] is described as follows: Protein binding in dog plasma. The data set is classed as ADME, cell-free, Canis lupus familiaris. To be noted: read-out: PPB (converted).
The nature of data set [15]: Solubility of compound at pH 2. It is filed as physicochemical. The note with it: buffer.
Data set [16] can be described thus: Solubility of compound at pH 7.4. The data set is classed as physicochemical. The note with it: buffer.
Data set [17] in a line: Plasma concentration in C57BL/6 mouse at 1 mg/kg administered as single dose after 2 hrs. It is filed as ADME, organism-based. In outline: (§1)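 Acute pharmacodynamic model: mice received single doses across a dose range, and in this study both plasma compound concentration and Bcl-xL expression in thymocytes were measured to follow RORγt inhibition.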
A short description of data set [18]: Plasma concentration in C57BL/6 mouse at 3 mg/kg administered as single dose after 2 hrs. The data set is classed as ADME, organism-based. In outline: as §1
Data set [19] in a line: Plasma concentration in C57BL/6 mouse at 10 mg/kg administered as single dose after 2 hrs. It is filed as ADME, organism-based. In outline:
as §1

Data set [20] can be described thus: Plasma concentration in C57BL/6 mouse at 30 mg/kg administered as single dose after 2 hrs. It is filed as ADME, organism-based. In outline: as §1
Data set [21] is described as follows: Plasma concentration in C57BL/6 mouse at 100 mg/kg administered as single dose after 2 hrs. The data set is classed as ADME, organism-based. The gist of the method:
as §1

A short description of data set [22]: Unbound clearance in Wistar Han rat at 0.5 mg/kg, iv or 1 mg/kg, po by LC-MS/MS analysis. The data set is classed as ADME, organism-based. The note with it: in vivo.
The species named for data set [23] is Mus musculus. Kind of data set: animal or person. The note with it: C57BL/6, 2 h, read-out: INH.
The species entered for data set [24] is Mus musculus. Kind of data set: animal or person. To be noted: C57BL/6, 2 h, read-out: INH. This is another data set of the same source.
Data set [25] is filed under the species Mus musculus. Put plainly: animal or person. To be noted: C57BL/6, 2 h, read-out: INH. The source holds these as a separate data set.
For data set [26], the species on record is Mus musculus. Put plainly: animal or person. The note with it: C57BL/6, 2 h, read-out: INH. The source holds these as a separate data set.
Data set [27] is filed under the species Mus musculus. Kind of data set: animal or person. To be noted: C57BL/6, 2 h, read-out: INH. This is another data set of the same source.
For data set [28], the species on record is Mus musculus. Kind of data set: animal or person. To be noted: C57BL/6, 2 h.

Turning to `O=C(O)c1ccc(-c2nn(C(=O)c3c(Cl)cccc3Cl)c3ccccc23)cc1`, the values for the 50% inhibitory concentration (IC50) in [1] and in [2] were 5 nM and 400 nM, respectively.
`O=C(O)c1ccc(-c2nn(C(=O)c3c(Cl)cccc3C(F)(F)F)c3cccnc23)c(F)c1`: the IC50 was determined as 6 nM in data set [1]; 90 nM in [2]; 2000 nM in [3]; 33 nM in [4]; 710 nM in the data set listed under Mus musculus [28]. Further, the clearance in [5] was 76 mL/min/kg; in data set [8], 4.5 mL/min/kg. In addition, the half-life in data set [6] was 0.4 h; in data set [9], 1.4 h. Further, the results for the Vd in data set [7] and in [10] were 0.8 L/kg and 0.4 L/kg, respectively. In addition, the figures for the bioavailability in data set [11] and in data set [12] were 16% and 45%, respectively. In addition, the fraction unbound in data set [13] and in [14] was 0.013 each time. Also, the solubility in data set [15] was less than 2 µM; in [16], 147 µM (≈ 68.2 µg/mL). The concentration at 2 h turned out to be 0.18 µM in data set [17]; 0.73 µM in [18]; 4.1 µM in [19]; 51 µM in data set [20]; 254 µM in data set [21]. Also, the CL free in data set [22] was 5846 mL/min/kg. Besides, the inhibition in vivo at 1 mg/kg in the data set filed under Mus musculus [23] came to 17%. In addition, in the data set listed under Mus musculus [24], the inhibition in vivo at 3 mg/kg turned out to be 50%. The inhibition in vivo at 10 mg/kg in the data set listed under Mus musculus [25] was 69%. Also, the inhibition in vivo at 30 mg/kg in the data set filed under Mus musculus [26] came out at 85%. Also, the inhibition in vivo at 100 mg/kg in the data set listed under Mus musculus [27] was determined as 74%.
`O=C(O)[C@@H]1CCN(c2nn(C(=O)c3c(Cl)cccc3C3CC3)c3cccc(F)c23)C[C@H]1O`: the clearance came to 13 mL/min/kg in data set [5] and 1.4 mL/min/kg in data set [8]. Further, the half-life in [6] is 3.7 h; in data set [9] it was 3.1 h. Also, the values for the Vd in data set [7] and in data set [10] were 0.6 L/kg and 0.3 L/kg, respectively. Further, the bioavailability in data set [11] was found to be 35%; in [12], 65%. Further, the fraction unbound in [13] was 0.013; in [14], 0.003. Further, the solubility came to 28 µM (≈ 12.8 µg/mL) in [15] and 153 µM (≈ 70.1 µg/mL) in data set [16]. Also, the CL free in data set [22] is 1000 mL/min/kg.
